Compound activity (PubChem BioAssay)
NTR1 agonist: activates human neurotensin receptor 1; P30989; NTR1-U2OS beta-arrestin-GFP spot imaging, agonist mode; activation, % at 20 µM; 330,000 tested, 0.17% active;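 active means activation at or above 40% of the spot to cytoplasm intensity ratio, with at least 20 cells analyzed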;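 further: 0% = DMSO without peptide and 100% = 100 nM NTR1 peptide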
CAL PDZ FP-1: CAL PDZ (human) peptide binding inhibition; AID 602252; Q9HD26; 300,000 tested, 0.92% active; purified CAL PDZ, TMR-peptide fluorescence polarization, 1 h; inhibition, % at 24.9 µM;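 active means mean inhibition of at least 30% with at least half of replicates also reaching 30%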;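 further: 0% = DMSO neutral control and 100% = excess unlabeled competitor peptide PRC23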
dFosB act: activators of mouse delta FosB homodimer | AID 493131 | P13346 | activation, % at 25 µM | purified delta FosB, TAMRA-CDK5 oligo fluorescence polarization; percent of positive-control signal above neutral wells | 340,000 tested, 0.99% active;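 active means mean activation above about 17%, with every replicate also reaching it, limit read from the data, passing the limit was not always enough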
CAL PDZ FP-2: human CAL PDZ-peptide interaction inhibition. inhibition, % at 20 µM. AID 504414. purified CAL PDZ, TMR-peptide fluorescence polarization, 1 h. Q9HD26. 330,000 tested, 0.02% active;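 active means highest replicate inhibition of at least 40%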;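 further: plate controls were DMSO neutral control wells for no effect and unlabeled competitor peptide control wells for full effect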
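material = purified tagged CAL PDZ domain construct (CerCALP) | compound dosing = 20 µM, one dose | times = 1 h at RT | measured by = fluorescence polarization from S- and P-plane intensities, G-factor corrected | read-out = inhibition from polarization loss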
PKA-R2B act: PKA-R2B complex activation | P22694+P31323 | PKA-R2B holoenzyme dissociation, Cy5-IP20 fluorescence polarization; R2B truncated from residue 108, S112A mutant; 0% DMSO only, 100% 113 µM cGMP | activation, % at 11.4 µM | 340,000 tested, 0.079% active;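 active means activation above a cutoff set at the mean over all compounds plus 3 SD, cut at about 18% in these data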;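 further: higher means more holoenzyme dissociation and a rise in polarization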
Target sequence (P31323 whole entry, looked up, other chains not shown, the tested form may be a part): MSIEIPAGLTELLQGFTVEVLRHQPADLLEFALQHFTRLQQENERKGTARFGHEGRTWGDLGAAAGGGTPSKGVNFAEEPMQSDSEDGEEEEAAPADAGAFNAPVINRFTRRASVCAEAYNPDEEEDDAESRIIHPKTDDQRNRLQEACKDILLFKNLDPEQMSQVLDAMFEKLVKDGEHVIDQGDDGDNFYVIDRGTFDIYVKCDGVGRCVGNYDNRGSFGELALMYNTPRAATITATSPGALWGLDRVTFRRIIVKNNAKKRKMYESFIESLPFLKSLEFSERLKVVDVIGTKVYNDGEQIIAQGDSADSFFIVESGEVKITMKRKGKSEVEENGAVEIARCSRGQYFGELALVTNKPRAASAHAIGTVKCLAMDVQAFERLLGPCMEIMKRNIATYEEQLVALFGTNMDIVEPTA
PKA-R1A act: PKA-R1A complex activation; P00514+P68181; PKA-R1A dissociation, Cy5-IP20 fluorescence polarization; scaled: DMSO 0%, 113 µM cGMP 100%; activation, % at 11.4 µM; 340,000 tested, 0.083% active;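 active means percent activation above the mean of all tested compounds plus 3 SD, cut at about 19% in these data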;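 further: higher means more PKAc released from R1A so a rise in polarization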
* hit, by the source's call. The list is not random: actives were taken first. Their share in the collection is about 2%.

`O=C1Cc2cccc(=O)c(O)c2C(=O)O1` gave PKA-R2B act -3 and PKA-R1A act -5.
Screening O=C(CNC(=O)c1ccccc1)OCC(=O)c1ccccc1Cl returned NTR1 agonist 1, CAL PDZ FP-1 49*, dFosB act 6, CAL PDZ FP-2 0, PKA-R2B act -12 and PKA-R1A act 7.
Screening O=S1(=O)CCS(=O)(=O)C1c1ccccc1 returned NTR1 agonist 2, dFosB act -1, CAL PDZ FP-2 0, PKA-R2B act -10 and PKA-R1A act -8.
Screening COc1ccc(NC(=O)CSCc2cc(=O)n3nc(C4CC4)sc3n2)cc1 returned NTR1 agonist 1, CAL PDZ FP-1 1, dFosB act -5, CAL PDZ FP-2 -1, PKA-R2B act -7 and PKA-R1A act -7.
Screening CCc1ccc(CN2CCCC(C(=O)N3CCCCC3)C2)cc1 (centres undefined) returned NTR1 agonist 2, CAL PDZ FP-1 0, dFosB act -10, PKA-R2B act 3 and PKA-R1A act 0.
`CCCCN(CC)CCCNC(=O)c1cc2c(-c3ccc(OC)c(OC)c3)nn(C)c2s1` gave NTR1 agonist 1, CAL PDZ FP-1 -12, dFosB act 37*, CAL PDZ FP-2 0, PKA-R2B act -3 and PKA-R1A act -10.
For COCCNC(=O)CSc1ccc(-c2nc3ccccc3[nH]2)cn1 the results were NTR1 agonist -1, dFosB act -8, CAL PDZ FP-2 0, PKA-R2B act 4 and PKA-R1A act 9.
Screening C/C(=N\NC(=O)c1cc(-c2ccncc2)nc2ccccc12)c1ccc(OC(F)F)cc1 returned NTR1 agonist 3, CAL PDZ FP-1 70*, dFosB act -9, CAL PDZ FP-2 0, PKA-R2B act 2 and PKA-R1A act -11.
Screening Cc1ccc(NC2CCCN(C(=O)c3ccccc3-c3ncc[nH]3)C2)cc1C (centres undefined) returned NTR1 agonist 0, CAL PDZ FP-1 -4, dFosB act -6, CAL PDZ FP-2 0, PKA-R2B act 7 and PKA-R1A act -3.
Screening CC(C)Cn1c(N)c(C(=O)CSc2nc3ncc(Cl)cc3[nH]2)c(=O)n(C)c1=O returned NTR1 agonist 10, CAL PDZ FP-1 1, dFosB act -10, CAL PDZ FP-2 -3, PKA-R2B act -14 and PKA-R1A act -11.
For COc1ccc(CNC(=O)c2c(O)c3cc(OC)c(OC)cc3[nH]c2=O)cc1OC the results were NTR1 agonist 0, CAL PDZ FP-1 -1, dFosB act inconclusive, CAL PDZ FP-2 0, PKA-R2B act 2 and PKA-R1A act 2.
COc1cccc(N=Cc2c(O)c3ccccc3oc2=O)c1 was read as NTR1 agonist -2, CAL PDZ FP-1 -6, dFosB act -18, CAL PDZ FP-2 -1, PKA-R2B act -7 and PKA-R1A act 7.
`Cc1cc(C)nc(Sc2ccc(C=O)cc2[N+](=O)[O-])n1` gave NTR1 agonist 3, CAL PDZ FP-1 0, dFosB act 1, CAL PDZ FP-2 -1, PKA-R2B act -11 and PKA-R1A act -4.
Screening CC(C)Cc1nnc(NC(=O)CCC(=O)N2CCN(c3ccc(F)cc3)CC2)s1 returned NTR1 agonist -1, CAL PDZ FP-1 41*, dFosB act 1, CAL PDZ FP-2 -1, PKA-R2B act 2 and PKA-R1A act -5.
Cc1ccc(-c2ccccc2)n1-c1ccc(C(=O)O)cc1 was read as NTR1 agonist 0, CAL PDZ FP-1 1, dFosB act 3, CAL PDZ FP-2 -1, PKA-R2B act -9 and PKA-R1A act 0.
O=C(Nc1ccc(N2CCCC2)cc1)c1ccc(Br)cc1 was read as NTR1 agonist 0, CAL PDZ FP-1 -7, dFosB act 59*, CAL PDZ FP-2 0, PKA-R2B act 4 and PKA-R1A act -1.
For CNS(=O)(=O)c1cc(C(=O)O)ccc1OC the results were NTR1 agonist -1, CAL PDZ FP-1 -2, dFosB act 8, PKA-R2B act 0 and PKA-R1A act -3.
`CC(C)(C)c1ccc(C(=O)NC(=S)Nc2ccc(N3CCOCC3)cc2)cc1` gave NTR1 agonist 6, CAL PDZ FP-1 33*, dFosB act -6, CAL PDZ FP-2 1, PKA-R2B act 11 and PKA-R1A act 1.
`CC(C)c1ccc(C2OCC(C)([N+](=O)[O-])CO2)cc1` (centres undefined) gave CAL PDZ FP-1 91*, dFosB act -4, CAL PDZ FP-2 20, PKA-R2B act -3 and PKA-R1A act 6.
O=C(Cn1c2c(c(=O)n3ncnc13)CCC2)N/N=C/c1ccc(Cl)cc1 was read as NTR1 agonist 0, CAL PDZ FP-1 13, dFosB act -6, CAL PDZ FP-2 -1, PKA-R2B act -9 and PKA-R1A act 1.
Screening CCCCN(C)CCNC(=O)c1cc2c(-c3ccccc3F)nn(C)c2s1 returned NTR1 agonist 1, CAL PDZ FP-1 43*, dFosB act -47, CAL PDZ FP-2 -4, PKA-R2B act -3 and PKA-R1A act -5.
Screening CCC(CO)[n+]1c(C)cc(/C=C2\Sc3ccccc3N2Cc2ccccc2)cc1C (centres undefined) returned CAL PDZ FP-1 1, dFosB act 24*, CAL PDZ FP-2 0, PKA-R2B act -4 and PKA-R1A act -8.
Screening CCOC(=O)c1ccc(NC(=S)Nc2cccc(C)n2)cc1 returned NTR1 agonist 9, dFosB act -6, CAL PDZ FP-2 0, PKA-R2B act -9 and PKA-R1A act -12.
`Nc1ccc(Sc2ccc([N+](=O)[O-])cc2)cc1` gave NTR1 agonist -2, CAL PDZ FP-1 0, dFosB act 0, CAL PDZ FP-2 -2, PKA-R2B act -2 and PKA-R1A act -2.
`CC(=O)Nc1ccc(-c2cc(NC(C)=O)n(-c3ccccc3)n2)cc1` gave NTR1 agonist 0, CAL PDZ FP-1 75*, dFosB act 3, CAL PDZ FP-2 -2, PKA-R2B act 7 and PKA-R1A act -3.
`CCOc1ccc2nc(NC(=O)/C=C/c3ccc4c(c3)OCO4)sc2c1` gave NTR1 agonist 2, CAL PDZ FP-1 -2, dFosB act 5, CAL PDZ FP-2 -3, PKA-R2B act -3 and PKA-R1A act -11.
Screening CCc1nnc(NC(=O)c2cccc(NC(=O)C(C)C)c2)s1 returned NTR1 agonist -2, CAL PDZ FP-1 45*, dFosB act -6, CAL PDZ FP-2 -1, PKA-R2B act 13 and PKA-R1A act 12.
